From ChEMBL document CHEMBL1140857 (Bioorg Med Chem, 2009)

Key:
[1] = Selectivity ratio of Ki for rat sigma2 receptor to Ki for guinea pig sigma1 receptor
[2] = biological target: Sigma non-opioid intracellular receptor 1 (Cavia porcellus, UniProt Q60492); test: Displacement of [3H](+)-pentazocine from opioid sigma1 receptor in guinea pig brain homogenate; assay type: tissue-based
Method in brief: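 Non-specific binding with 10 µM unlabeled (+)-pentazocine. Filtration, scintillation counting; IC50 by nonlinear regression, Ki by Cheng–Prusoff; triplicates, mean ± SEM of three independent experiments.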

[3] = Displacement of [3H][…] from opioid sigma2 receptor in rat liver homogenate in presence of (+)-pentazocine; assay type: tissue-based
Method in brief: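 Rat liver membranes (about 100 µg protein, 50 mM Tris pH 8.0) incubated 180 min at room temperature with six concentrations of test compound, 3 nM [3H]-ditolylguanidine (Kd 17.9 nM) and 500 nM (+)-pentazocine. […] IC50 by nonlinear regression, Ki by Cheng–Prusoff; triplicates, mean ± SEM of three experiments.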

Sus scrofa = organism: Sus scrofa; test: Displacement of [3H]MK-801 from NMDA receptor in pig brain cortex at 1 uM
5637 = test: Cytotoxicity against human 5637 cells at 20 uM after 96 hrs by crystal violet staining relative to control; assay type: functional
Method in brief: (§1)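 Cell lines from DSMZ (German collection). Cells exposed to 20 µM test substance at 37 °C for 96 h; medium removed and adherent (living) cells stained with crystal violet. Growth given as % of untreated control; averages of two independent experiments.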

RT-4 = test: Cytotoxicity against human RT4 cells at 20 uM after 96 hrs by crystal violet staining relative to control; assay type: functional; method in brief: as §1
A-427 [4] = test: Cytotoxicity against human A427 cells at 20 uM after 96 hrs by crystal violet staining relative to control; assay type: functional; method in brief: as §1
[5] = Cytotoxicity against human LCLC-103H cells at 20 uM after 96 hrs by crystal violet staining relative to control; assay type: functional; method in brief: as §1
DAN-G = test: Cytotoxicity against human DAN-G cells after 96 hrs at 20 uM by crystal violet staining relative to control; assay type: functional; method in brief: as §1
MCF7 = test: Cytotoxicity against human MCF7 cells after 96 hrs at 20 uM by crystal violet staining relative to control; assay type: functional; method in brief: as §1
[6] = biological target: Sigma non-opioid intracellular receptor 1 (Cavia porcellus) (UniProt Q60492); test: Displacement of [3H](+)-pentazocine from opioid sigma1 receptor in guinea pig brain homogenate at 1 uM; assay type: tissue-based
Method in brief: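 Guinea pig brain membranes (about 75 µg protein, 50 mM Tris pH 7.4) with 2 nM [3H]-(+)-pentazocine, 180 min at 37 °C. Test compound at 1 µM; inhibition of radioligand binding reported. Non-specific binding with 10 µM unlabeled (+)-pentazocine; filtration and scintillation counting.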

A-427 [7] = test: Cytotoxicity against human A427 cells after 96 hrs by crystal violet staining relative to control; assay type: functional, cell-based; settings: A-427, 96 h
Method in brief: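 Crystal violet microtiter assay, 96 h exposure at 37 °C. Five serial dilutions from DMF stock solutions; concentrations giving T/C between 10% and 90% used, and IC50 calculated by least-squares analysis of dose–response curves.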

Sigma non-opioid intracellular receptor 1, sequence (Q60492 whole entry): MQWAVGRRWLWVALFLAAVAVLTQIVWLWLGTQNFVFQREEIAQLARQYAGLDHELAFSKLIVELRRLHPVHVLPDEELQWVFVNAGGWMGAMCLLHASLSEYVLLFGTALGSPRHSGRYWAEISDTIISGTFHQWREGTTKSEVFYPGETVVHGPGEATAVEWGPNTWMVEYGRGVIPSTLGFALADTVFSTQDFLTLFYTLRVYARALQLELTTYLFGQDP
Sigma non-opioid intracellular receptor 1 (Cavia porcellus), sequence (Q60492 whole entry): as above

SMILES	Ratio [1]	Ki [2]	Ki [3]	Activity (Sus scrofa)	Activity 5637	Activity (RT-4)	Activity (A-427 [4])	Activity [5]	Activity (DAN-G)	Activity (MCF7)	inhibition [6]	IC50 (A-427 [7])
C=CCN1C[C@@H]2CCC[C@H]1CN2Cc1ccc(OC)cc1	20	0.011 µM	0.203 µM	< 25%	87%	65%	42%	91%	92%	65%	–	–
C=CCN1C[C@H]2[C@@H](O)CC[C@@H]1CN2Cc1ccc(OC)cc1	4	0.343 µM	1.21 µM	< 25%	104%	107%	90%	111%	100%	99%	–	–
C=CCN1C[C@H]2[C@@H](OC)CC[C@@H]1CN2Cc1ccc(OC)cc1OC	–	–	13.5 µM	< 25%	63%	87%	49%	98%	84%	79%	37%	18.9 µM
